# Most compounds without a hit are left out; they make up all but 1.7% or so of the library.
# TPT1 inhibitor – inhibitors of Candida albicans tRNA 2'-phosphotransferase TPT1; recombinant caTPT1, FP RNA substrate dephosphorylation; inhibition, % at 5 µM; 0.81% of 300,000 active; AID 1962;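 active = inhibition above the mean of all tested compounds plus 3 SD, set per screening campaign, cut at about 24% in these data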;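 note: plate controls were DMSO alone for no effect and ferristatin control at 100 nM for full effect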
# HNF4A DNA FP – change in binding of human HNF4 alpha to DNA; HNF4a-FITC DNA binding, fluorescence polarization, 1 h; activity change, % at 10 µM; 0.3% of 360,000 active; P41235; AID 1224865; in the data active = activity change above about 30%, passing the limit was not always enough
# Target sequence (P41235 whole entry, looked up): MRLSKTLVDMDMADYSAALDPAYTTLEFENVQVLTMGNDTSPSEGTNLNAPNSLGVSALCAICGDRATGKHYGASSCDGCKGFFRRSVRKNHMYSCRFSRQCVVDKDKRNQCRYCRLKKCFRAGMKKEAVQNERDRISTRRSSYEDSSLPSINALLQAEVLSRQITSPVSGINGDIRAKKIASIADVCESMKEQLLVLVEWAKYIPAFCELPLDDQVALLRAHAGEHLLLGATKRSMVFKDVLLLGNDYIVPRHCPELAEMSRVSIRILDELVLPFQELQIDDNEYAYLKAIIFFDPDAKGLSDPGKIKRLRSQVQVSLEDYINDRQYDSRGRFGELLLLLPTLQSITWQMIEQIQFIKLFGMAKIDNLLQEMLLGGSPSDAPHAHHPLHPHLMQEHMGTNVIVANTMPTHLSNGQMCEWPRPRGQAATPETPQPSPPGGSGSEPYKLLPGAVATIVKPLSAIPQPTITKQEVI
# IDE cell inh – cellular human IDE inhibition | 0.41% of 320,000 active | P14735 | AID 434962 | inhibition, % at 5.59 µM | HEK cells, FAbetaB cleavage, fluorescence polarization;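 active = percent inhibition above the average of all tested compounds plus 3 SD, set per screening campaign, cut at about 16% in these data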;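 note: IDE supplied by intact live HEK cells; FP after avidin binding of uncleaved biotin substrate so inhibition keeps polarization high; 0% = DMSO wells and 100% = 60 µM reference IDE inhibitor Ii1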
# TbMetRS inhib – Trypanosoma brucei MetRS inhibition; purified T. brucei MetRS, ATP depletion, Kinase-Glo luminescence; inhibition, % at 11.9 µM; 0.4% of 360,000 active; AID 624268;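 active = inhibition above a per-plate cutoff of the control wells' mean inhibition plus 3 SD, cut at about 5.5% in these data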;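 note: 0% = DMSO wells median and 100% = median of wells with control inhibitor compound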
#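 Test system – parasite MetRS enzyme · Reagent – substrates ATP, L-methionine and bulk Escherichia coli tRNA · Doses – 11.9 µM compound single dose, 0.9% DMSO · Times – 15 min enzyme-compound preincubation, 2 h reaction, 10 min detection, 25 °C · Signal – Kinase-Glo luminescence, ATP depletion format · Controls – DMSO-only wells as low control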
# CSN deneddyl inh – blocks human CSN-mediated cullin deneddylation; Purified CSN, SCF-Nedd8-OG deneddylation, fluorescence polarization; 0.38% of 360,000 active; inhibition, % at 12.5 µM; Q92905;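 active = pattern-corrected inhibition above about 35%, with an unprinted fluorescence ratio check between 0.5 and 1.5, limit read from the data, passing the limit was not always enough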;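 note: 0% = enzyme with substrate and 100% = substrate without enzyme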
# Target sequence (Q92905 whole entry, looked up, one chain of several): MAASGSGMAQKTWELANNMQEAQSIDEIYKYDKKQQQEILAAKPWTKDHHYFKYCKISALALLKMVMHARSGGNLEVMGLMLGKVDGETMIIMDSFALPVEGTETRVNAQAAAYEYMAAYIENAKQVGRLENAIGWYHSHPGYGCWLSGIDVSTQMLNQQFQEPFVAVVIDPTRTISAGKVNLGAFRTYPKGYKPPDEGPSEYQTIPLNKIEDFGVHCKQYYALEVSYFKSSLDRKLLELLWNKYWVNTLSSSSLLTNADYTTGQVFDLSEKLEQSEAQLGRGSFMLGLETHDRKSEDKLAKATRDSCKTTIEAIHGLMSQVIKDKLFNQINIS
#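 Assay system: purified human Csn5 enzyme expressed in HEK293T cells; Input: 0.24 nM Csn5 enzyme, final concentration; Reagent: 10 nM SCFSkp2-Nedd8OG; Compound dosing: 12.5 µM single point; Times: reaction 90 min, room temperature; Technique: fluorescence polarization readout.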
# IDE act – IDE (human) activation, cell-based. P14735. HEK cells, FAbeta-B cleavage, fluorescence polarization; 0% vehicle, 100% cell-free pure enzyme wells. activation, % at 5.96 µM. 0.073% of 340,000 active. AID 493087;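 active = activation above the mean of all tested compounds plus 3 SD, set per screening campaign, cut at about 17% in these data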
# IDE inh confirm – confirmation of human insulin-degrading enzyme inhibitors in cells; shares compounds with IDE cell inh; HEK cells, FAbetaB cleavage, fluorescence polarization; inhibition, % at 5.59 µM; 51% of 1,200 active;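 active = mean inhibition across triplicate wells above the cutoff set by the earlier primary insulin-degrading enzyme screen, cut at about 16% in these data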;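 note: 0% = DMSO wells and 100% = 60 µM reference IDE inhibitor Ii1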
# HEK293 tox – kills HEK cells in IDE inhibitor counter-screen. shares compounds with IDE cell inh. inhibition, % at 5.59 µM. AID 449730. 28% of 1,200 active. HEK293 cytotoxicity, ATP luminescence; in the data active = inhibition above about 22%;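 note: 0% = vehicle wells and 100% = reference cytotoxic drug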
# IDE FP artifact – fluorescent artifact in IDE inhibitor FP assay; FP counterscreen for fluorescent artifacts, IDE probe project; shares compounds with IDE cell inh; IC50, µM; 30 tested, under 10 active; call rule not given here
# * marks the source's active call; other numbers are inactive results; nt = no result given.
SMILES,TPT1 inhibitor,HNF4A DNA FP,IDE cell inh,TbMetRS inhib,CSN deneddyl inh,IDE act,IDE inh confirm,HEK293 tox,others
O=c1c(O)c(-c2cccs2)oc2ccc(Cl)cc12,-5.2,-22.8,70.0*,-0.8,7.2,24.0*,25.9*,9.1,
COc1ccc2[nH]c3c(N4CC(C)OC(C)C4)ncnc3c2c1 (stereo not given),5.2,nt,16.6*,nt,nt,nt,7.2,11.3,
Cn1ncc2c(Nc3ccc4ccccc4c3)ncnc21,-3.5,-8.6,32.1*,-0.4,-1.0,-57.9,3.7,9.8,
c1ccc(C[n+]2csc3ccccc32)cc1,-3.0,-2.2,26.1*,0.0,2.0,-38.4,11.0,9.6,
COc1ccc(C)cc1NCc1cc(=O)oc2cc(-c3ccccc3)c(O)cc12,-1.9,-1.8,19.6*,0.5,-1.3,-11.7,5.2,18.9,
Cc1cccc(NC(=O)N2CCCC2C(=O)Nc2ccccc2)c1 (stereo not given),-1.5,1.6,-4.7,0.1,-2.5,-4.4,nt,nt,
N#CC1=C(N)Oc2cc(N)ccc2C1c1cccnc1 (stereo not given),-0.7,0.1,-0.9,1.0,-2.2,-0.5,nt,nt,
COc1ccc(C=C(C#N)C(=O)c2ccccc2)cc1,nt,3.1,nt,-0.5,2.0,nt,nt,nt,
CCn1c(=O)c(C(=O)CN2CCCc3ccccc32)c(N)n(Cc2ccccc2)c1=O,13.5,88.5,36.6*,-0.1,47.9*,-3.8,10.3,16.6,
COc1ccc(NC(=O)NCc2ccccn2)c(OC)c1,-1.9,-0.4,-3.5,-0.3,-0.2,1.0,nt,nt,
CN(C)S(=O)(=O)c1ccc(S(=O)(=O)NCc2ccc3c(c2)OCO3)cc1,-0.9,1.6,-3.6,0.8,-2.0,0.3,nt,nt,
Cn1c(SCCOc2cccc(Cl)c2)nnc1-c1ccncc1,-3.4,-2.2,6.7,-1.4,-1.0,-12.2,nt,nt,
CS(=O)(=O)c1ccc(N)c(SSc2cc(S(C)(=O)=O)ccc2N)c1,0.7,7.5,30.4*,-0.3,0.1,-24.0,26.7*,6.9,
COc1ccc2nc(NC(=O)CN(c3ccc(C)cc3)S(=O)(=O)c3c(C)nn(C)c3C)sc2c1,0.8,-1.4,16.4*,-0.1,1.0,-0.7,4.8,15.3,
CC(=O)Sc1nc(-c2ccccc2)[nH]c1S(=O)(=O)c1ccc(C)cc1,-2.3,nt,17.1*,nt,nt,nt,-1.9,5.3,
CCOC(=O)C1=C(CSc2nc(C)cc(C)c2C#N)OC(N)=C(C#N)C1c1cccs1 (stereo not given),5.8,nt,23.0*,nt,nt,nt,3.1,5.2,
COc1ccc(C(C)=O)cc1CSc1ccc(S(=O)(=O)N2CCOCC2)cn1,nt,5.9,2.2,-0.2,3.8,2.9,nt,nt,
Cc1cccc(N2CCN(C(=O)CCCn3c(=O)c4cccn4c4cccnc43)CC2)c1C,-1.8,10.2,25.2*,0.1,-1.0,-10.9,6.9,23.4*,
Cc1ccc(S(=O)(=O)N2C[C@]3(O)C[C@@H]4C(=O)N(c5ccccc5)C(=O)[C@@H]4C[C@]3(OC(=O)Nc3cccs3)C2)cc1,nt,-5.5,nt,-1.1,4.1,nt,nt,nt,
CCOC(=O)c1c(C)[nH]c(C(=O)COC(=O)CNC(=O)c2ccccc2Cl)c1C,-1.0,-3.5,17.5*,-0.2,1.0,2.4,0.9,12.8,
CC(C)(C)S(=O)N1Cc2cc(C(=O)Nc3ccc(-c4ccccc4)cc3)nc(-c3cccc(-c4cc5ccccc5o4)c3)c2[C@@H]1CCO (stereo not given in full),nt,14.1,nt,-0.6,5.8,nt,nt,nt,
CN(C)c1cccc(NC(=O)c2cccc3c(-c4ccc(F)c(F)c4)coc23)c1,nt,-1.3,nt,-0.2,2.7,nt,nt,nt,
COc1ccc(OC)c(CCNC(=O)Cn2sc3nc(C)cc(C)c3c2=O)c1,2.7,nt,20.3*,nt,nt,nt,6.8,124.5*,
Cc1cc(C)c2c(=O)n(CC(=O)Nc3cccc(Cl)c3C)sc2n1,-1.4,3.6,40.0*,-0.3,-1.9,-61.8,6.1,79.0*,
C=CCOC(=O)C1=C(C)NC(=O)NC1/C=C/c1ccccc1OC (stereo not given),3.5,2.7,20.8*,-0.7,-0.5,-9.6,8.7,1.1,
SMILES,TPT1 inhibitor,HNF4A DNA FP,IDE cell inh,TbMetRS inhib,CSN deneddyl inh,IDE act,IDE inh confirm,HEK293 tox,others
Fc1ccc(Cc2nnc(-c3cccs3)o2)cc1,-3.4,-0.3,1.7,-1.3,-2.5,3.3,nt,nt,
Brc1cc2[nH]cnc2c2ccccc12,3.3,0.7,21.6*,-0.3,0.9,-39.1,11.3,16.4,
COc1ccc(CCC(=O)OCC(=O)Nc2sccc2C(N)=O)cc1OC,nt,2.3,-4.3,-0.2,1.9,-2.3,nt,nt,
Clc1ccccc1/C=N/NC1=Nc2cccc3cccc1c23,3.1,8.4,3.8,-1.5,6.1,5.1,nt,nt,
CC(=O)Nc1sc(NC(=O)c2ccc(C)cc2)nc1-c1cccs1,-4.5,1.6,2.5,-0.6,-3.4,-20.4,nt,nt,
O=C(Nc1nc2c(Cl)cccc2s1)c1ccc([N+](=O)[O-])o1,-0.9,1.7,-1.9,-0.5,3.4,3.6,nt,nt,
Clc1ccc(/C=C/c2ncc[nH]2)c(Cl)c1,1.7,-2.7,17.8*,0.9,6.6,-18.3,7.6,18.9,
CCOC(=O)C1=C(C)N(c2ccc(OC)cc2)C(=O)/C1=C\c1ccc(O)c(OCC)c1,2.7,0.7,7.4,0.2,4.0,-4.1,nt,nt,
CCc1cccc(NC(=O)CCCCCC2NC(=O)NC2C)c1 (stereo not given),-1.9,1.2,22.1*,-0.9,-2.6,-17.0,14.1,11.5,
O=C(Nc1ccc2oc(-c3ccncc3)nc2c1)c1ccc(F)cc1,-0.3,2.5,2.3,-0.9,-4.2,-5.7,nt,nt,
Fc1cccc(C[n+]2csc3ccccc32)c1,2.4,2.8,22.4*,-0.8,-1.6,-38.2,10.7,12.4,
COc1ccc(-c2noc(CSc3nnc(-c4ccccc4)n3C)n2)cc1,-3.3,-1.1,16.7*,-1.2,-0.6,-17.6,9.4,16.1,
COc1ccc(C(=O)/C=C/c2cc(OC)c(O)c(OC)c2)c(F)c1,6.1,8.6,51.7*,0.2,-5.2,-57.7,87.3*,43.2*,
O=C(Nc1ccc2oc(-c3cccnc3)nc2c1)c1ccc2c(c1)OCCO2,1.8,73.7,17.7*,-0.6,25.7,-18.6,18.1*,13.4,IDE FP artifact=>54.7
COC(=O)[C@]1(Cc2ccccc2)N[C@H](CN(C)C(=O)c2ccc(F)cc2)[C@@H]2C(=O)N(C)C(=O)[C@@H]21,nt,3.9,0.3,-1.9,-3.6,2.0,nt,nt,
O=C1NC(=S)NC1=Cc1ccc(O)cc1,nt,12.2,nt,0.0,7.1,-2.1,nt,nt,
CCN(CC)C(=O)Cn1cc(S(=O)(=O)CC(=O)NCc2ccccc2)c2ccccc21,-0.3,-1.3,5.0,-0.6,3.0,2.5,nt,nt,
O=c1[nH]c2cccnc2n1Cc1ccccc1,-0.8,7.8,0.2,-0.3,1.8,2.9,nt,nt,

# Compound activity (PubChem)
